Laboratory results taken from publication PMC6468299 (Nucleic Acids Research, 2019).

Key:
DNA polymerase α (Pol-α) = target: T1, DNA polymerase α (Pol-α) (Homo sapiens, UniProt P09884); test: DNA polymerase inhibition assay, Pol-α; format: biochemical; settings: Pol-α; 1 h, 3H-dTTP incorporation
T1 sequence (P09884 1-1462): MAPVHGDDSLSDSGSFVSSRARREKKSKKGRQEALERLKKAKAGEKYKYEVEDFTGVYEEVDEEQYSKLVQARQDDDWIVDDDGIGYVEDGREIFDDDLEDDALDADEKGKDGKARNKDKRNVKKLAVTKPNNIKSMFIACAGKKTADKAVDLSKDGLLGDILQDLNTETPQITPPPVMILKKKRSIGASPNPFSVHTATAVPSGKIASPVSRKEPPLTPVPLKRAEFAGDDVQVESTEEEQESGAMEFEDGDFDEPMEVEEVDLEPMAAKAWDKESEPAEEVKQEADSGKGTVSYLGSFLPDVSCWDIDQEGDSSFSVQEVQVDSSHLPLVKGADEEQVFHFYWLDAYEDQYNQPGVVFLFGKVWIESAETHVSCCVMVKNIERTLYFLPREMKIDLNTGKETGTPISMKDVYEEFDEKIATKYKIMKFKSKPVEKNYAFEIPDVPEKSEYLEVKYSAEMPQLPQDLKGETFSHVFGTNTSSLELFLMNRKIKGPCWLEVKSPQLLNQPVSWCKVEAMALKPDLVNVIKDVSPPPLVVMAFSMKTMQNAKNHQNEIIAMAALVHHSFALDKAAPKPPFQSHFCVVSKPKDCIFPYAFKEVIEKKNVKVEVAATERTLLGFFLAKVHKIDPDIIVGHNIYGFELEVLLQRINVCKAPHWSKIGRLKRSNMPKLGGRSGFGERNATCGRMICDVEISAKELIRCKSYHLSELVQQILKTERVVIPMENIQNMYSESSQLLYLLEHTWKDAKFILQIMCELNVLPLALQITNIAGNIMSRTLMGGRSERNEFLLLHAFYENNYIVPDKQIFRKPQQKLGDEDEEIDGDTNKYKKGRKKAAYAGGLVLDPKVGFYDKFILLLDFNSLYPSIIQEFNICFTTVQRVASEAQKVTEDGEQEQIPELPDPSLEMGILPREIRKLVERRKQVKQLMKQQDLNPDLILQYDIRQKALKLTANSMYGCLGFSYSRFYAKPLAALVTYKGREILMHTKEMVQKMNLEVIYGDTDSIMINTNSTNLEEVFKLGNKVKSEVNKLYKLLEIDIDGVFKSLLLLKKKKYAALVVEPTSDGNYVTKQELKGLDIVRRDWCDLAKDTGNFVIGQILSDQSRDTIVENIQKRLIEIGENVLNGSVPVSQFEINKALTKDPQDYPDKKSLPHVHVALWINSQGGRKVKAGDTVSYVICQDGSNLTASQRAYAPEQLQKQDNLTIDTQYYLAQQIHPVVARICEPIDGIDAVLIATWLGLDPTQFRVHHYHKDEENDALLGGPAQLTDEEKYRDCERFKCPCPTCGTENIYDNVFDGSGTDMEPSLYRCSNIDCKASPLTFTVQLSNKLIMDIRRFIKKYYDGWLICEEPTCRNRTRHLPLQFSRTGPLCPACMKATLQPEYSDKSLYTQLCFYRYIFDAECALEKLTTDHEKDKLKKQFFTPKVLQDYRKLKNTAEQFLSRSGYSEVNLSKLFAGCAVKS

DNA polymerase γ (Pol-γ) = target: T2, DNA polymerase γ (Pol-γ) (Homo sapiens, UniProt P54098); test: DNA polymerase inhibition assay, Pol-γ; format: biochemical; settings: 1 h, 3H-dTTP incorporation
T2 sequence (P54098 1-1239): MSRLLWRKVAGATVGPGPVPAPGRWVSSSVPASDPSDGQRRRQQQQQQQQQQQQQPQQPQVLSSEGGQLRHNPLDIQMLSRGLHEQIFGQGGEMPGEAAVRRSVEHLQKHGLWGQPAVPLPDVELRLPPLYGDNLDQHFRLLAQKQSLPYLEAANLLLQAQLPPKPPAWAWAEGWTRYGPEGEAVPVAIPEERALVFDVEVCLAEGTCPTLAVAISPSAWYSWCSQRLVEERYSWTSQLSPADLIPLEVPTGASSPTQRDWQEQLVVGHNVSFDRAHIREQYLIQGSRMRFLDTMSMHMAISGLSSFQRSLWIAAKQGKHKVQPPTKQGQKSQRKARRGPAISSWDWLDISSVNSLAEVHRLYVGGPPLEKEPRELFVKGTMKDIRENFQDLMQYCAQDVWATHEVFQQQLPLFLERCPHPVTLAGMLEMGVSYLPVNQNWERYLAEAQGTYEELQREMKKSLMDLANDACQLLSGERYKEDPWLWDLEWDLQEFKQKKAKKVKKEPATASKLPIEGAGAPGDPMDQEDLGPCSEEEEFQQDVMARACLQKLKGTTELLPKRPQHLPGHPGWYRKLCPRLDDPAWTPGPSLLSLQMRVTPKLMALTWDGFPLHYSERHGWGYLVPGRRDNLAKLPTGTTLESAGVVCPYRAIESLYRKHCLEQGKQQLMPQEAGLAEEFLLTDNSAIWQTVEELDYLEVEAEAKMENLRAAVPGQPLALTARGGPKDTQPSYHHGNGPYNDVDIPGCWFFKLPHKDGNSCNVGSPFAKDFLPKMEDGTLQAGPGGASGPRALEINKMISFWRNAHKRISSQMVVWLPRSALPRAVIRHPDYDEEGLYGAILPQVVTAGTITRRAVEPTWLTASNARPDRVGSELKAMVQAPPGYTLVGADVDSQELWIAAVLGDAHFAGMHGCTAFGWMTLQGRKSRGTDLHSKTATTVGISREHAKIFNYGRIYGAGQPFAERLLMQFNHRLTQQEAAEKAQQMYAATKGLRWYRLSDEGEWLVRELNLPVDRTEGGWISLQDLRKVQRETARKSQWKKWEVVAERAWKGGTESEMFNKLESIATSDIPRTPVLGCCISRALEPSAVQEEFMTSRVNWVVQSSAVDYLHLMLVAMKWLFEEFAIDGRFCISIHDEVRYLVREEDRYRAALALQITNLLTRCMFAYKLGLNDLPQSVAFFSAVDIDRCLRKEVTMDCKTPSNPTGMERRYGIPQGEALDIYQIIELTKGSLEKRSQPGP
Outline: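 Reactions contained 25 μM each dATP/dCTP/dGTP, 25 nM TTP plus 1 μCi ³H-TTP, 160 nM template/primer, and serially diluted test nucleotide (0–200 μM). Incubation was 1 h at 37°C, stopped with TCA (10% final). DNA was precipitated 40 min at 4°C, washed and scintillation-counted; inhibition was taken from reduced radioactivity.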

Row | Structure (SMILES) | IC50 (DNA polymerase α (Pol-α)) [µM] | IC90 (DNA polymerase α (Pol-α)) [µM] | IC50 (DNA polymerase γ (Pol-γ)) [µM] | IC90 (DNA polymerase γ (Pol-γ)) [µM]
1 | Nc1ncnc2c1ncn2[C@@H]1O[C@H](COP(=O)(O)OP(=O)(O)OP(=O)(O)O)[C@@H](O)[C@H]1F [2′-F-ATP] | > 200 | > 200 | > 200 | > 200
2 | Nc1ccn([C@@H]2O[C@H](COP(=O)(O)OP(=O)(O)OP(=O)(O)O)[C@@H](O)[C@H]2F)c(=O)n1 [2′-F-CTP] | > 200 | > 200 | > 200 | > 200

Continued, values first:

Row | IC50 (DNA polymerase α (Pol-α)) [µM] | IC90 (DNA polymerase α (Pol-α)) [µM] | IC50 (DNA polymerase γ (Pol-γ)) [µM] | IC90 (DNA polymerase γ (Pol-γ)) [µM] | Structure (SMILES)
3 | > 200 | > 200 | > 200 | > 200 | Nc1nc2c(ncn2[C@@H]2O[C@H](COP(=O)(O)OP(=O)(O)OP(=O)(O)O)[C@@H](O)[C@H]2F)c(=O)[nH]1 [2′-F-GTP]
4 | > 200 | > 200 | > 200 | > 200 | O=c1ccn([C@@H]2O[C@H](COP(=O)(O)OP(=O)(O)OP(=O)(O)O)[C@@H](O)[C@H]2F)c(=O)[nH]1 [2′-F-UTP]
5 | 0.27 | 13.7 | 1.04 | 13.4 | O=c1[nH]c(=O)n([C@@H]2O[C@H](COP(=O)(O)OP(=O)(O)OP(=O)(O)O)[C@@H](O)[C@@H]2F)cc1I [FIAU-TP, fialuridine triphosphate, reference compound]
